Here are results for eleven molecules from publication PMC10061536 (ACS Omega, 2023).

For one assay, the system named is α-amylase. The assay can be described thus: α-Amylase inhibition assay. In kind it is biochemical. To be noted: for IC50: read-out: IC50 ± SEM, α-amylase inhibition.
Assay [1] concerns the target Bovine serum albumin (BSA)-glucose model (Bos taurus, UniProt P02769). The assay can be described thus: In vitro anti-glycation assay, BSA-glucose model. The assay is classed as biochemical. To be noted: for inhibition at 100 ppm / inhibition at 200 ppm / inhibition at 400 ppm / inhibition at 600 ppm / inhibition at 800 ppm / inhibition at 1000 ppm: read-out: % age antiglycation inhibition. In a few lines: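 Glycation is read by measuring the fluorescence of glycated products on a spectrofluorometer.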

A short description of assay [2]: DPPH radical scavenging assay. The note with it: for IC50: read-out: IC50 (mM ± SEM), DPPH scavenged by 50%; for percentage antioxidant potential: at tested concentrations, IC50 not calculated. In a few lines:
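Radical scavenging of DPPH by the test compound, with ascorbic acid as the reference.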

Chain of Bovine serum albumin (BSA)-glucose model (P02769 25-607): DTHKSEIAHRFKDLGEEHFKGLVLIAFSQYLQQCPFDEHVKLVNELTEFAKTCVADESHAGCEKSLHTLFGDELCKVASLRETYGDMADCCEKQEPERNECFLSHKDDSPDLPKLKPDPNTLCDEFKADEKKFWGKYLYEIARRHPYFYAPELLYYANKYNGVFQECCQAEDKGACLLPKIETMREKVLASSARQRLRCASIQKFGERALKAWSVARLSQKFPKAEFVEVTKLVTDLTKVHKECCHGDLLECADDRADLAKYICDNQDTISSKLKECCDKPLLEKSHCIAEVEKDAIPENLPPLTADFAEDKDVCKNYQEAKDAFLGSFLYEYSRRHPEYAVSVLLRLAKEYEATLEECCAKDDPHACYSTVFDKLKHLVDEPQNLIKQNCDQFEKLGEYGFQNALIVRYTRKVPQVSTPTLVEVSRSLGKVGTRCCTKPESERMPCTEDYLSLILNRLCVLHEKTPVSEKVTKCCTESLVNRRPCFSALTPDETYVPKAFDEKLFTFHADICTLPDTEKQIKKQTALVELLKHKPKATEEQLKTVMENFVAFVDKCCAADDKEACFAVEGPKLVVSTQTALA

For orientation: IC50 means the point on the concentration scale where inhibition reaches its midpoint. One may read the inhibition as the drop in the measured response relative to a control, in per cent. Turning to `CC(CCc1ccccc1)=NNc1nc(-c2ccc(F)cc2)cs1` [3c, 4-(4-Fluorophenyl)-2-(2-(4-phenylbutan-2-ylidene)hydrazinyl)thiazole], the “% age α-amylase inhibition” value in the assay on α-amylase (1 μM) came to 30.03%; in the assay on α-amylase (5 μM), 45.41%; in the assay on α-amylase (10 μM), 58.12%. Besides, the IC50 was 7.52 ± 0.05 µM at α-amylase and 11.4 ± 0.12 mM in assay [2]. In addition, in assay [1], the inhibition at 100 ppm turned out to be 67.6%. Further, the inhibition at 200 ppm in assay [1] came to 68.9%. The inhibition at 400 ppm in assay [1] amounted to 69.7%. In assay [1], the inhibition at 600 ppm stood at 75.7%. Also, the inhibition at 800 ppm in assay [1] was found to be 77.9%. Also, the inhibition at 1000 ppm in assay [1] stood at 81.6%. The “% age antioxidant potential” value in assay [2] (3 mM) was 0.00%; in assay [2] (6 mM), 11.13%; in assay [2] (9 mM) it was 34.28%; in assay [2] (12 mM), 57.51%; in assay [2] (15 mM), 73.34%.
In the case of `C[C@H]1O[C@H](O[C@H]2[C@H](O)[C@@H](O)[C@@H](O[C@H]3[C@H](O)[C@@H](O)C(O)O[C@@H]3CO)O[C@@H]2CO)[C@H](O)[C@@H](O)[C@@H]1N[C@H]1C=C(CO)[C@@H](O)[C@H](O)[C@H]1O` (stereo partly shown) [acarbose, reference compound], the “% age α-amylase inhibition” value was 53.42% with α-amylase (1 μM), 66.81% in the assay on α-amylase (5 μM) and 74.77% with α-amylase (10 μM).
Turning to `Cc1ccc(C=NNc2nc(-c3ccc(F)cc3)cs2)c(Br)c1` [3b, 2-(2-(2-Bromo-4-methylbenzylidene)hydrazinyl)-4-(4-fluorophenyl)thiazole], the “% age α-amylase inhibition” value in the assay on α-amylase (1 μM) was 31.95%; with α-amylase (5 μM) it was 51.54%; with α-amylase (10 μM), 62.71%. In addition, the figures for the IC50 (at α-amylase; in assay [2]) were 6.87 ± 0.01 µM and 11.3 ± 0.14 mM, respectively. Besides, in assay [1], the inhibition at 100 ppm stood at 81.2%. Moreover, the inhibition at 200 ppm in assay [1] came to 84.6%. In addition, in assay [1], the inhibition at 400 ppm is 85.2%. Besides, the inhibition at 600 ppm in assay [1] is 86.2%. Further, in assay [1], the inhibition at 800 ppm was determined as 86.8%. Besides, in assay [1], the inhibition at 1000 ppm stood at 87.5%. Moreover, the “% age antioxidant potential” value turned out to be 8.77% in assay [2] (3 mM); 23.69% in assay [2] (6 mM); 36.38% in assay [2] (9 mM); 53.65% in assay [2] (12 mM); 69.82% in assay [2] (15 mM).
With `CCOc1ccccc1C=NNc1nc(-c2ccc(F)cc2)cs1` [3j, 2-(2-(2-Ethoxybenzylidene)hydrazinyl)-4-(4-fluorophenyl)thiazole], the “% age α-amylase inhibition” value in the assay on α-amylase (1 μM) stood at 29.58%; with α-amylase (5 μM) it was 42.23%; in the assay with α-amylase (10 μM), 54.03%. Further, the IC50 worked out at 8.07 ± 0.12 µM on α-amylase and 8.33 ± 0.08 mM in assay [2]. In addition, in assay [1], the inhibition at 100 ppm was 52.3%. For the same molecule, in assay [1], the inhibition at 200 ppm was found to be 61.5%. Besides, the inhibition at 400 ppm in assay [1] was determined as 66.5%. Besides, the inhibition at 600 ppm in assay [1] is 70.3%. Moreover, the inhibition at 800 ppm in assay [1] worked out at 76.2%. Besides, the inhibition at 1000 ppm in assay [1] was determined as 79.2%. The “% age antioxidant potential” value in assay [2] (3 mM) stood at 18.18%; in assay [2] (6 mM), 45.90%; in assay [2] (9 mM) it was 62.07%; in assay [2] (12 mM), 75.45%; in assay [2] (15 mM), 78.51%.
`O=C1O[C@H]([C@@H](O)CO)C(O)=C1O` [ascorbic acid, reference compound]: the “% age antioxidant potential” value in assay [2] (3 mM) is 52.34%; in assay [2] (6 mM) it was 61.01%; in assay [2] (9 mM), 74.41%; in assay [2] (12 mM), 81.85%; in assay [2] (15 mM) it was 84.92%. Also, in assay [2], the IC50 stood at 7.18 ± 0.01 mM.
In the case of `Oc1ccc(Cl)cc1C=NNc1nc(-c2ccc(F)cc2)cs1` [3h, 4-Chloro-2-((2-(4-(4-fluorophenyl)thiazol-2-yl)hydrazinylidene)methyl)phenol], the “% age α-amylase inhibition” value in the assay on α-amylase (1 μM) is 55.89%; in the assay with α-amylase (5 μM), 69.05%; in the assay with α-amylase (10 μM), 82.47%. Also, the IC50 on α-amylase is 5.14 ± 0.03 µM. For the same molecule, in assay [1], the inhibition at 100 ppm amounted to 50.9%. The inhibition at 200 ppm in assay [1] was 56.5%. Moreover, the inhibition at 400 ppm in assay [1] stood at 65.5%. Further, the inhibition at 600 ppm in assay [1] is 68.4%. In assay [1], the inhibition at 800 ppm worked out at 69%. In addition, the inhibition at 1000 ppm in assay [1] is 70.7%. The “% age antioxidant potential” value in assay [2] (3 mM) came out at 0.00%; in assay [2] (6 mM), 0.00%; in assay [2] (9 mM), 0.00%; in assay [2] (12 mM), 8.78%; in assay [2] (15 mM), 23.25%. Besides, the percentage antioxidant potential entry in assay [2] is on record as “less than 50%”.
On to `Fc1ccc(-c2csc(NN=Cc3cccs3)n2)cc1` [3n, 4-(4-Fluorophenyl)-2-(2-(thiophen-2-ylmethylene)hydrazinyl)thiazole], for which the figures for the “% age α-amylase inhibition” value in the assay on α-amylase (1 μM), with α-amylase (5 μM) and in the assay with α-amylase (10 μM) were 51.64%, 64.48% and 71.83%, respectively. Further, the IC50 was 5.77 ± 0.05 µM at α-amylase and 13.86 ± 0.04 mM in assay [2]. Besides, in assay [1], the inhibition at 100 ppm is 79.3%. Besides, the inhibition at 200 ppm in assay [1] came out at 81%. In addition, in assay [1], the inhibition at 400 ppm came out at 82.1%. Also, the inhibition at 600 ppm in assay [1] was determined as 83%. Also, in assay [1], the inhibition at 800 ppm turned out to be 85.8%. Moreover, the inhibition at 1000 ppm in assay [1] is 87.8%. The “% age antioxidant potential” value in assay [2] (3 mM) was 0.00%; in assay [2] (6 mM), 12.72%; in assay [2] (9 mM), 30.39%; in assay [2] (12 mM), 45.47%; in assay [2] (15 mM), 59.36%.
Regarding `CSc1ccccc1C=NNc1nc(-c2ccc(F)cc2)cs1` [3o, 4-(4-Fluorophenyl)-2-(2-(2-(methylthio)benzylidene)hydrazinyl)thiazole], the “% age α-amylase inhibition” value in the assay with α-amylase (1 μM) turned out to be 33.07%; in the assay on α-amylase (5 μM), 43.03%; in the assay with α-amylase (10 μM), 57.18%. The IC50 at α-amylase stood at 7.69 ± 0.18 µM; in assay [2], 18 ± 0.27 mM. Moreover, the inhibition at 100 ppm in assay [1] stood at 83.7%. For the same molecule, the inhibition at 200 ppm in assay [1] is 84.2%. Besides, the inhibition at 400 ppm in assay [1] came out at 85.5%. Also, the inhibition at 600 ppm in assay [1] came out at 86.4%. Further, the inhibition at 800 ppm in assay [1] came to 88.2%. For the same molecule, the inhibition at 1000 ppm in assay [1] worked out at 89.5%. The “% age antioxidant potential” value in assay [2] (3 mM) amounted to 0.00%; in assay [2] (6 mM), 7.68%; in assay [2] (9 mM) it was 18.22%; in assay [2] (12 mM) it was 30.15%; in assay [2] (15 mM) it was 53.73%.
In the case of `CC(=NNc1nc(-c2ccc(F)cc2)cs1)c1ccc(F)cc1` [3g, 4-(4-Fluorophenyl)-2-(2-(1-(4-fluorophenyl)ethylidene)hydrazinyl)thiazole], the “% age α-amylase inhibition” value in the assay with α-amylase (1 μM) was determined as 38.00%; in the assay with α-amylase (5 μM), 49.56%; in the assay with α-amylase (10 μM) it was 62.75%. In addition, the results for the concentration for half-maximal inhibition (IC50) (on α-amylase; in assay [1]) were 6.9 ± 0.23 µM and 1770 µM, respectively. Further, in assay [1], the inhibition at 100 ppm was 24.3%. Further, the inhibition at 200 ppm in assay [1] worked out at 34.6%. Moreover, in assay [1], the inhibition at 400 ppm came out at 48.8%. In assay [1], the inhibition at 600 ppm stood at 54.3%. Also, the inhibition at 800 ppm in assay [1] came out at 66.6%. Moreover, the inhibition at 1000 ppm in assay [1] was found to be 74.6%. Besides, the “% age antioxidant potential” value is on record as 0.00% in assay [2] (3 mM); 0.00% in assay [2] (6 mM); 0.00% in assay [2] (9 mM); 0.00% in assay [2] (12 mM); 8.45% in assay [2] (15 mM). For the same molecule, the percentage antioxidant potential entry in assay [2] is recorded as “less than 50%”.
Consider `COc1c(F)cccc1C=NNc1nc(-c2ccc(F)cc2)cs1` [3l, 2-(2-(3-Fluoro-2-methoxybenzylidene)hydrazinyl)-4-(4-fluorophenyl)thiazole], for which the “% age α-amylase inhibition” value was 37.06% in the assay with α-amylase (1 μM), 49.08% in the assay with α-amylase (5 μM) and 61.72% in the assay with α-amylase (10 μM). Besides, the half-inhibitory concentration (IC50) at α-amylase worked out at 7 ± 0.13 µM; in assay [2], 12.94 ± 0.01 mM. Besides, in assay [1], the inhibition at 100 ppm was 79.9%. The inhibition at 200 ppm in assay [1] came to 81.8%. In addition, in assay [1], the inhibition at 400 ppm is 83%. In addition, in assay [1], the inhibition at 600 ppm came to 84.6%. Besides, the inhibition at 800 ppm in assay [1] worked out at 86.2%. Moreover, the inhibition at 1000 ppm in assay [1] turned out to be 87.1%. The “% age antioxidant potential” value in assay [2] (3 mM) is given as 0.00%; in assay [2] (6 mM), 15.62%; in assay [2] (9 mM) it was 32.06%; in assay [2] (12 mM), 46.14%; in assay [2] (15 mM) it was 65.18%.
As for `Fc1ccc(-c2csc(NN=Cc3cccc(C(F)(F)F)c3)n2)cc1` [3i, 4-(4-Fluorophenyl)-2-(2-(3-(trifluoromethyl)benzylidene)hydrazinyl)thiazole], the “% age α-amylase inhibition” value in the assay with α-amylase (1 μM) stood at 38.90%; in the assay on α-amylase (5 μM) it was 51.09%; with α-amylase (10 μM), 64.58%. The IC50 on α-amylase was 6.7 ± 0.08 µM. In assay [1], the inhibition at 100 ppm is 88%. In assay [1], the inhibition at 200 ppm came to 88.5%. For the same molecule, the inhibition at 400 ppm in assay [1] was determined as 89.1%. Besides, in assay [1], the inhibition at 600 ppm came to 90%. Besides, the inhibition at 800 ppm in assay [1] amounted to 91.2%. In assay [1], the inhibition at 1000 ppm came to 92.2%. For the same molecule, the “% age antioxidant potential” value in assay [2] (3 mM) is recorded as 0.00%; in assay [2] (6 mM), 8.64%; in assay [2] (9 mM) it was 18.87%; in assay [2] (12 mM), 32.26%; in assay [2] (15 mM), 46.53%. Moreover, the percentage antioxidant potential entry in assay [2] is recorded as “less than 50%”.
